Assay results: ChEMBL document CHEMBL5154634, “A Modular Synthetic Route Involving N-Aryl-2-nitrosoaniline Intermediates Leads to a New Series of 3-Substituted Halogenated Phenazine Antibacterial Agents” (J Med Chem, 2021)
In brackets after ≈: the same amount, converted by molar mass. Activity calls are given as the source filed them. The rule behind the calls is not given here.

Tests used:
Staphylococcus aureus [1] = test: Antibacterial activity against methicillin-resistant Staphylococcus aureus 147 assessed as bacterial growth inhibition; format: functional
Staphylococcus aureus [2] = test: Antibacterial activity against methicillin-resistant Staphylococcus aureus 156 assessed as bacterial growth inhibition; format: functional
Staphylococcus aureus [3] = test: Antibacterial activity against methicillin-resistant Staphylococcus aureus clinical isolate 1 assessed as bacterial growth inhibition; format: functional
Staphylococcus aureus [4] = test: Antibacterial activity against methicillin-resistant Staphylococcus aureus clinical isolate 2 assessed as bacterial growth inhibition; format: functional
Staphylococcus aureus [5] = test: Antibacterial activity against methicillin-resistant Staphylococcus aureus BAA-1707 assessed as bacterial growth inhibition incubated for 16 hrs by broth microdilution susceptibility test; format: functional
Outline: (§1)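 CLSI broth microdilution with 11 twofold dilutions (0.05–50 μM). About 10^5 cells per well from a log-phase culture. DMSO vehicle up to 0.5% v/v. At least three independent experiments.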

[6] = Dissociation constant, pKa of the compound at 125 uM by UV-vis spectrophotometric analysis; format: physicochemical
Outline: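 Compound at 125 μM final in phosphate buffers (KH₂PO₄/Na₂HPO₄) in 1:1 water/methanol, pH 4.07–9.66; ammonium hydroxide added for pH above 9.80. UV-vis scans 200–800 nm to find λmax of phenol and phenolate forms. Absorbance at each λmax plotted against pH.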

[7] = Binding affinity to Fe2+ assessed as compound-Fe2+ complex formation by UV-vis spectroscopy
Enterococcus faecium [8] = test: Antibacterial activity against vancomycin-resistant Enterococcus faecium ATCC 700221 assessed as bacterial growth inhibition incubated for 16 hrs by broth microdilution susceptibility test; format: functional
Outline: (§2)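 CLSI broth microdilution with 11 twofold dilutions (0.05–50 μM). Medium was LB for the staphylococci and BHI for VRE 700221. About 10^5 cells per well from a log-phase culture. […] DMSO vehicle up to 0.5% v/v. At least three independent experiments.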

[9] = test system: Staphylococcus epidermidis; test: Antibacterial activity against methicillin-resistant Staphylococcus epidermidis ATCC 35984 assessed as bacterial growth inhibition incubated for 16 hrs by broth microdilution susceptibility test; format: functional; outline: as §1
Staphylococcus aureus [10] = test: Antibiofilm activity against methicillin-resistant Staphylococcus aureus BAA-1707 biofilms assessed as biofilm eradication incubated for 24 hrs followed by incubation for 24 hrs in fresh medium by Calgary biofilm device assay; format: functional
Outline: (§3)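 Calgary biofilm device. Mid-log culture diluted 1000-fold in TSB with 0.5% glucose; biofilms grown on pegs 24 h at 37 °C. Pegs washed and challenged with twofold compound dilutions for 24 h at 37 °C, then moved to fresh medium for 24 h. MBEC is the lowest concentration leaving wells non-turbid. At least three independent experiments.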

Enterococcus faecium [11] = test: Antibiofilm activity against methicillin-resistant vancomycin-resistant Enterococcus faecium ATCC 700221 biofilms assessed as biofilm eradication incubated for 24 hrs followed by incubation for 24 hrs in fresh medium by Calgary biofilm device assay; format: functional; outline: as §3
Enterococcus faecalis = test: Antibacterial activity against Enterococcus faecalis OG1RF ATCC 47077 assessed as bacterial growth inhibition incubated for 16 hrs by broth microdilution susceptibility test; format: functional
Staphylococcus aureus [12] = test: Antibacterial activity against methicillin-resistant Staphylococcus aureus 138 assessed as bacterial growth inhibition; format: functional
Staphylococcus aureus [13] = test: Antibacterial activity against methicillin-resistant Staphylococcus aureus BAA-44 assessed as bacterial growth inhibition incubated for 16 hrs by broth microdilution susceptibility test; format: functional; outline: as §2
Erythrocyte = test: Hemolytic activity against human RBC at 200 uM measured after 1 hr; format: toxicity, cell-based
Outline: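 2% hRBCs exposed to compound at 200 μM final, added from DMSO stock, for 1 h at 37 °C. Supernatant OD read at 405 nm. Hemolysis normalized between DMSO (0%) and Triton X (100%); three independent experiments.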

[14] = test system: Staphylococcus epidermidis; test: Bactericidal activity against methicillin-resistant Staphylococcus epidermidis ATCC 35984 planktonic cells assessed as planktonic eradication incubated for 24 hrs followed by incubation for overnight in fresh medium by Calgary biofilm device assay; format: functional
Outline: (§4)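 Calgary biofilm device. Biofilms grown 24 h at 37 °C in TSB with 0.5% glucose, then challenged 24 h with twofold compound dilutions. 20 μL of challenge medium transferred into fresh TSB with 0.5% glucose and incubated overnight at 37 °C. MBC is the concentration with no visible turbidity. At least three independent experiments.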

Staphylococcus aureus [15] = test: Bactericidal activity against methicillin-resistant Staphylococcus aureus BAA-1707 planktonic cells assessed as planktonic eradication incubated for 24 hrs followed by incubation for overnight in fresh medium by Calgary biofilm device assay; format: functional; outline: as §4
J774 = test: Cytotoxicity against mouse J774 cells assessed as reduction in cell viability […] by Alamar blue assay; format: toxicity, cell-based
[16] = test system: Mycobacterium tuberculosis; test: Antibacterial activity against Mycobacterium tuberculosis CDC1551 assessed as bacterial growth inhibition incubated for 5 days by luminescence based analysis; format: functional; settings: CDC1551, 120 h, time 5 day
Outline: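 Bioluminescent Mtb-lux CDC1551 reporter grown in Middlebrook 7H9 with 0.05% Tween 80, 10% OADC and kanamycin to OD600 0.4–0.8, then diluted to OD600 0.02. Added to twofold drug dilutions (0.003–200 μM). Incubated 5 days at 37 °C, 5% CO2. Luminescence read against 1% DMSO and 10 μM rifampicin controls to give % growth inhibition. MIC taken from a modified Gompertz fit.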

HepG2 = test: Cytotoxicity against human HepG2 cells assessed as reduction in cell viability […] by Alamar blue assay; format: toxicity, cell-based
Staphylococcus aureus [17] = test: Antibacterial activity against methicillin-resistant Staphylococcus aureus 129 assessed as bacterial growth inhibition; format: functional

COc1cccc(OC)c1C(=O)N[C@@H]1C(=O)N2[C@@H]1SC(C)(C)[C@@H]2C(=O)O [METHICILLIN]
MIC (Staphylococcus aureus [1]): ≥ 37.5 µM
MIC (Staphylococcus aureus [2]): ≥ 37.5 µM
MIC (Staphylococcus aureus [3]): ≥ 37.5 µM
MIC (Staphylococcus aureus [4]): ≥ 37.5 µM

Oc1cc(Cl)cc2nc3ccccc3nc12
MIC (Staphylococcus aureus [5]): 25 µM (≈ 5.77 µg/mL)
pKa at 125 µM [6]: 8.04
Activity [7]: Active
MIC (Enterococcus faecium [8]): > 50 µM
MIC [9]: 18.8 µM (≈ 4.34 µg/mL)

CCSc1c(Br)c(O)c2nc3cccc(C)c3nc2c1Br
MIC (Staphylococcus aureus [1]): 0.31 µM (≈ 0.133 µg/mL)
MBEC (Staphylococcus aureus [10]): 200 µM
MIC (Staphylococcus aureus [2]): 0.31 µM (≈ 0.133 µg/mL)
MBEC (Enterococcus faecium [11]): 3.13 µM
MIC (Enterococcus faecalis): 0.78 µM (≈ 0.334 µg/mL)
pKa at 125 µM [6]: 7.88
MIC (Staphylococcus aureus [12]): 0.31 µM (≈ 0.133 µg/mL)
MIC (Staphylococcus aureus [3]): 0.31 µM (≈ 0.133 µg/mL)
MIC (Staphylococcus aureus [13]): 0.3 µM (≈ 0.128 µg/mL)
Activity (Erythrocyte): 5.7%
MIC (Staphylococcus aureus [4]): 0.31 µM (≈ 0.133 µg/mL)
MBC [14]: 12.5 µM (≈ 5.35 µg/mL)
MBC (Staphylococcus aureus [15]): 50 µM (≈ 21.4 µg/mL)
IC50 (J774): > 100 µM
MIC [16]: 1.69 µM (≈ 0.724 µg/mL)
IC50 (HepG2): > 200 µM
MIC (Staphylococcus aureus [17]): 0.31 µM (≈ 0.133 µg/mL)
